Screening data from PubChem.
Compounds with a hit are over-represented: about 3.9% of the library has one in this group of screens.
TIM10 inh = inhibits growth of TIM10 yeast strain; S. cerevisiae TIM10 strain growth, BacTiter-Glo luminescence, 24 h; inhibition, % at 10 µM; actives 1.4% (n = 330,000); AID 463195;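 active = inhibition of 40% or more at the single tested concentration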;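 note: wild-type TIM10 isogenic control strain grown at permissive 25 °C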
UPR CHOP act = apoptotic UPR (CHOP) activation. activation, % at 10 µM. actives 0.34% (n = 330,000). CHO-CHOP luciferase reporter, luminescence; percent of tunicamycin response over DMSO baseline;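 active = at 10 µM dose, activation of 40% or more, normalized to positive control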;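 note: 100% = tunicamycin at 10 µg/mL and 0% = DMSO alone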
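Test system: CHO CHOP reporter cells. Input: 500 CHO-CHOP cells per well. Medium: F12 with 10% FBS. Technique: luciferase luminescence. Measure: percent activation relative to tunicamycin control. Dosing: 10 µM compound, 0.5% DMSO. Timing: 16-18 h cell attachment, then 6 h compound exposure, 37 °C.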
tim23-1 inh = growth inhibitors of tim23-1 mutant yeast; inhibition, % at 20 µM; actives 1.3% (n = 330,000); AID 463212; S. cerevisiae tim23-1 growth, BacTiter-Glo luminescence, 24 h;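 active = growth inhibition of the mutant yeast at or above 50%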;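 note: temperature-sensitive mutant grown at 25 °C; plate controls were DMSO-treated mutant yeast for no effect and medium wells lacking yeast for full effect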
tim10-1 inh = tim10-1 yeast growth inhibition; S. cerevisiae tim10-1 ts strain growth, BacTiter-Glo, 24 h; inhibition, % at 20 µM; actives 2.2% (n = 330,000); AID 463190;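 active = inhibition of at least 40%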;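 note: mutant grown at 25 °C; 0% = DMSO wells with yeast and 100% = wells holding no yeast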
UPR XBP1 act = adaptive UPR (XBP1) activation; AID 463104; actives 0.33% (n = 330,000); activation, % at 20 µM; CHO-XBP1 luciferase reporter, IRE1-XBP1 UPR activation, luminescence; percent of tunicamycin response, DMSO as zero;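 active = versus positive control, 20 µM dose yields 30% or more activation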;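 note: 100% = tunicamycin at 10 µg/mL and 0% = DMSO only wells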
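Test system: CHO-XBP1 luciferase reporter cells | Buffer or medium: Serum-containing F12 medium, 10% FBS | Schedule: 6 h compound exposure at 37 °C, 5% CO2 | Detection: Steady-Glo luciferase glow luminescence, 10 min after reagent addition | Read-out basis: Activation, % of tunicamycin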
tim10 confirm = confirmation of TIM10 yeast growth inhibitors; shares compounds with TIM10 inh; S. cerevisiae tim10 strain growth, BacTiter-Glo luminescence, 24 h; inhibition, % at 10 µM; actives 63% (n = 4,600); AID 463215;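 active = inhibition of yeast growth at or above a set limit in either of two replicates at 10 µM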;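 note: this counterscreen used the strain with wild-type TIM10; 0% = yeast with DMSO and 100% = medium wells lacking yeast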
tim23-1 confirm = tim23-1 yeast growth inhibition, confirmed; inhibition, % at 20 µM; AID 463218; shares compounds with tim23-1 inh; S. cerevisiae tim23-1 growth, BacTiter-Glo luminescence, 24 h; actives 83% (n = 4,400);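 active = inhibition above about 39% in either of two replicate wells at 20 µM, limit read from the data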;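 note: temperature-sensitive tim23-1 mutant grown at 25 °C; 0% = DMSO wells with yeast and 100% = medium wells without yeast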
* = called active by the depositor.

What do the screens show for `CC(=O)Nc1ccc(/C=C2\CCc3ccccc3C2=O)cc1`?
TIM10 inh: 41.0*; UPR CHOP act: 6.7; tim23-1 inh: 61.4*; tim10-1 inh: 34.2; UPR XBP1 act: -3.0; tim10 confirm: 36.3*; tim23-1 confirm: 46.0*

What do the screens show for `O=C(COc1cccc(NC(=O)c2ccco2)c1)c1ccccc1`?
TIM10 inh: 48.2*; UPR CHOP act: 3.3; tim23-1 inh: 54.4*; tim10-1 inh: 21.2; UPR XBP1 act: 2.9; tim10 confirm: 24.7; tim23-1 confirm: 66.1*

Results for CCOCC(=O)Nc1cc(C(=O)Nc2ccccc2)ccc1Cl ?
TIM10 inh: 53.7*; UPR CHOP act: 0.2; tim23-1 inh: 60.3*; tim10-1 inh: 19.2; UPR XBP1 act: -1.7; tim10 confirm: 45.0*; tim23-1 confirm: 67.4*

Results for COn1c(=O)c(-c2cccs2)[n+]([O-])c2ccccc21 ?
TIM10 inh: 43.4*; UPR CHOP act: 3.8; tim23-1 inh: 51.5*; tim10-1 inh: 36.2; UPR XBP1 act: -0.4; tim10 confirm: 1.1; tim23-1 confirm: 63.7*

Results for Cc1cc(C)c(OCC(=O)Nc2cccc(NC(=O)c3ccco3)c2)c(Br)c1 ?
TIM10 inh: 45.2*; UPR CHOP act: 0.5; tim23-1 inh: 55.4*; tim10-1 inh: 17.9; UPR XBP1 act: 2.9; tim10 confirm: 28.8; tim23-1 confirm: 43.5*

What do the screens show for `Cc1ccc(S(=O)(=O)N2CC3CCCC2C3)cc1` (centres undefined)?
TIM10 inh: -2.4; UPR CHOP act: -0.7; tim23-1 inh: 13.8; tim10-1 inh: 14.3; UPR XBP1 act: 1.4

What do the screens show for `COC(=O)N/N=C/c1ccc(-c2ccccc2Cl)o1`?
TIM10 inh: -8.3; UPR CHOP act: 3.4; tim23-1 inh: 36.5; tim10-1 inh: -10.0; UPR XBP1 act: 0.3

How did COc1ccccc1N1C(=O)N(CC(=O)C(C)(C)C)c2ccccc2S1(=O)=O do in these assays?
TIM10 inh: -9.9; UPR CHOP act: 1.3; tim23-1 inh: 6.3; tim10-1 inh: 5.9; UPR XBP1 act: 2.5

What do the screens show for `O=C(Cc1ccc([N+](=O)[O-])cc1)N/N=C/c1cccnc1`?
TIM10 inh: 13.2; UPR CHOP act: 1.1; tim23-1 inh: -10.7; tim10-1 inh: 8.5; UPR XBP1 act: -1.9

How did Cc1ccccc1-c1cc(C(=O)NCc2ccc3c(c2)OCO3)n(CC2CC(c3cccnc3)=NO2)n1 (centres undefined) do in these assays?
TIM10 inh: -9.7; UPR CHOP act: -0.2; tim23-1 inh: -9.0; tim10-1 inh: 0.9; UPR XBP1 act: -3.6

How did Oc1ccc2ccccc2c1/C=N/Nc1nnc(-c2ncc[nH]2)c2ccccc12 do in these assays?
TIM10 inh: 33.2; UPR CHOP act: -1.5; tim23-1 inh: 68.7*; tim10-1 inh: 27.3; UPR XBP1 act: 2.2; tim23-1 confirm: 65.3*

Results for Oc1ccc(F)cc1-c1cc(-c2ccc3c(c2)OCCO3)n[nH]1 ?
TIM10 inh: 17.5; UPR CHOP act: 1.9; tim23-1 inh: -6.1; tim10-1 inh: 3.5; UPR XBP1 act: 1.3

What do the screens show for `Brc1cc2c(cc1-c1nc3ccccc3s1)OCO2`?
TIM10 inh: 6.4; UPR CHOP act: 5.7; tim23-1 inh: 7.6; tim10-1 inh: 8.4; UPR XBP1 act: 4.3

Results for CCOc1ccc(N/C=C/C(=O)c2ccccc2)c([N+](=O)[O-])c1 ?
TIM10 inh: 70.2*; UPR CHOP act: -6.9; tim23-1 inh: 57.3*; tim10-1 inh: 38.0; UPR XBP1 act: -2.7; tim10 confirm: -1.3; tim23-1 confirm: 77.0*

Results for COc1ccc(OC)c(NC(=O)Cn2c(=O)n(CC3CCCO3)c(=O)c3cc(OC)c(OC)cc32)c1 (centres undefined) ?
TIM10 inh: 18.7; UPR CHOP act: 1.0; tim23-1 inh: 15.4; tim10-1 inh: 6.1; UPR XBP1 act: 3.2

How did COc1cc(NC(=O)C2=C(N3CCOCC3)/C(=C\c3ccc(N(C)C)cc3)CCC2)cc(OC)c1OC do in these assays?
TIM10 inh: 21.8; UPR CHOP act: 3.5; tim23-1 inh: 26.6; tim10-1 inh: 29.8; UPR XBP1 act: 13.4

How did O=C(Nc1c(F)cccc1F)c1ccc2c(c1)CCN2S(=O)(=O)c1ccccc1 do in these assays?
TIM10 inh: 15.8; UPR CHOP act: -0.5; tim23-1 inh: 23.5; tim10-1 inh: 22.2; UPR XBP1 act: -2.7

Results for Cc1ccc2nc(N(CCCN(C)C)C(=O)c3cc(-c4cccs4)nc4ccccc34)sc2c1 ?
TIM10 inh: 40.6*; UPR CHOP act: 2.7; tim23-1 inh: 60.4*; tim10-1 inh: 39.6; UPR XBP1 act: 4.4; tim10 confirm: 41.6*; tim23-1 confirm: 30.8

How did Cc1ccc(-c2csc3ncnc(NCCC(=O)O)c23)cc1C do in these assays?
TIM10 inh: -4.3; UPR CHOP act: 1.6; tim23-1 inh: 5.7; tim10-1 inh: 2.4; UPR XBP1 act: 0.3

What do the screens show for `CCOc1ccc(C2=NNC(c3cccs3)=Nc3ccc(OCC)cc32)cc1`?
TIM10 inh: 51.8*; UPR CHOP act: 1.1; tim23-1 inh: 55.0*; tim10-1 inh: 28.9; UPR XBP1 act: -4.1; tim10 confirm: 44.0*; tim23-1 confirm: 68.2*

What do the screens show for `CC(C)(C)c1cc(C(=O)N/N=C/c2ccccc2O)n(-c2ccccc2)n1`?
TIM10 inh: 58.6*; UPR CHOP act: -2.5; tim23-1 inh: 59.0*; tim10-1 inh: 38.3; UPR XBP1 act: 1.1; tim10 confirm: -18.0; tim23-1 confirm: 56.1*

What do the screens show for `CCOc1cc(Br)c(Br)c(C=Nc2ccc(NC(C)=O)cc2)c1O`?
TIM10 inh: 70.7*; UPR CHOP act: 0.5; tim23-1 inh: 75.9*; tim10-1 inh: -6.2; UPR XBP1 act: -3.2; tim10 confirm: 89.7*; tim23-1 confirm: -60.9

How did COc1ccc(C(=O)O/N=C(\N)Cc2ccc(Cl)cc2)cc1OC do in these assays?
TIM10 inh: 79.0*; UPR CHOP act: -0.4; tim23-1 inh: 67.6*; tim10-1 inh: -1.8; UPR XBP1 act: 4.6; tim10 confirm: 86.4*; tim23-1 confirm: 49.0*

How did CN(C)CCCN(Cc1ccccc1)C(=S)Nc1cccc(C(F)(F)F)c1 do in these assays?
TIM10 inh: 5.3; UPR CHOP act: 0.7; tim23-1 inh: 8.3; tim10-1 inh: 24.7; UPR XBP1 act: -2.3

What do the screens show for `CCN(CC)CCSc1nc2ccccc2n1Cc1ccccc1`?
TIM10 inh: 6.0; UPR CHOP act: -1.4; tim23-1 inh: 14.2; tim10-1 inh: 19.9; UPR XBP1 act: -2.8

What do the screens show for `CCCCCCn1c(-c2ccco2)nc2oc3cc(OC)ccc3c(=O)c2c1=O`?
TIM10 inh: 44.9*; UPR CHOP act: -0.2; tim23-1 inh: 50.0*; tim10-1 inh: 33.8; UPR XBP1 act: 1.9; tim10 confirm: 15.7; tim23-1 confirm: 37.3*
